Measured values taken from PMC6847114 (Nucleic Acids Research, 2019).

How the values were obtained:
[1] = tested on: HeLa cells; type: cell-based; conditions: Ru 100 μM + HCPs 300 μM; for Nuclear uptake of [Ru(bpy)2(dppz)]^2+ in full medium: full medium containing serum, CLSM
[2] = n-Octanol/aqueous partitioning; type: physicochemical; conditions: n-octanol / Tris–HCl buffer 10 mM pH 7.4, Ru 100 μM
Method in brief: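 Shake-flask partitioning of the Ru complex between n-octanol and aqueous Tris–HCl (10 mM, pH 7.4), run with or without highly chlorinated phenols (penta-, tetra- or trichlorophenols) at different Ru:phenol ratios. The complex was quantified in each phase by UV-vis absorbance. Ion-pair lipophilicity is reported as n-octanol-phase absorption intensity at Ru/phenol 1:10, multiplied by 10.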

[3] = ref [52]; cited from earlier work
[4] = ref [53],[54]; cited from earlier work

Structure (SMILES) | Nuclear uptake of [Ru(bpy)2(dppz)]^2+ in full medium [1] | Cellular and nuclear uptake of [Ru(bpy)2(dppz)]^2+ by luminescence ([1]; serum-free medium, flow cytometry and CLSM) | Lipophilicity of the ion-pairing complex formed with [Ru(bpy)2(dppz)]Cl2 [2] | log Kow [3] | pKa [4]
Oc1cc(Cl)c(Cl)c(Cl)c1Cl [2,3,4,5-TeCP, 2,3,4,5-tetrachlorophenol] | facilitated | most effective | least hydrophobic | 4.95 | 5.64
Oc1c(Cl)c(Cl)c(Cl)c(Cl)c1Cl [PCP, pentachlorophenol] | facilitated | – | most lipophilic | 5.01 | –
